From ChEMBL document CHEMBL1126752, “Synthesis and biological activity of cis-(3aR)-(-)-2,3,3a,4,5,9b-hexahydro- 3-propyl-1H-benz[e]indole-9-carboxamide: a potent and selective 5-HT1A receptor agonist with good oral availability” (J Med Chem, 1993) come the findings set out here.

SMILES strings stand for the structures. Activity calls are given as the source filed them. The rule behind the calls is not given here. A value given as a limit tells only on which side of the number the result lay.

The target in experiment [1] is T1, 5-hydroxytryptamine receptor 1A (Homo sapiens, UniProt P08908).
T1 sequence (P08908 whole entry): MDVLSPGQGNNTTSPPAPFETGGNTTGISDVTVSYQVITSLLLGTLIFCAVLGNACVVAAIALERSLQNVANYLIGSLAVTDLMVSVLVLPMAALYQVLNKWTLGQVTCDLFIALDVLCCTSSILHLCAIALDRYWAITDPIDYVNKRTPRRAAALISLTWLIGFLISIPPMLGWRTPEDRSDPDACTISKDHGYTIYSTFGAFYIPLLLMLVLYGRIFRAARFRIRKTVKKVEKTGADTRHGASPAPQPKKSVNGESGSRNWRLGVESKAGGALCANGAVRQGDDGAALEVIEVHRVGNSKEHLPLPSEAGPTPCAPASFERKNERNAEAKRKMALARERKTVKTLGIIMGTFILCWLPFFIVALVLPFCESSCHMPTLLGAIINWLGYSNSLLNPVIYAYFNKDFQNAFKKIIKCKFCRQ
Description: Binding affinity against [3H]8-OH-DPAT-labeled 5-hydroxytryptamine 1A receptor sites in cloned CHO cells. Type of experiment: cell-based. The gist of the method: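 Competition binding against [3H]-8-OH-DPAT (85 Ci/mmol, 1.2 nM) using 11 dilutions of test compound. Receptor was cloned mammalian 5-HT1A expressed in CHO-K1 cells. IC50 from a one-site nonlinear least-squares fit, converted to Ki by Cheng-Prusoff. Ki reported ±SEM.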

Experiment [2] has as its system Felis catus. Description: Maximum decrease in blood pressure observed following 1 mg/kg dose in anesthetized cat. Type of experiment: functional. Also on record: unit not given here. The gist of the method:
(§1)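 Adult cats (2.5-4.0 kg) anesthetized with ketamine 11 mg/kg im then chloralose 80 mg/kg iv. Animals paralyzed with gallamine, ventilated, and kept at 37-38 °C. Blood pressure recorded via femoral artery. Sympathetic activity quantified by cumulative integration. Increasing doses given iv cumulatively at 20-min intervals.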

The subject of experiment [3] is Felis catus. Briefly: Maximum decrease in sympathetic nerve discharge in anesthetized cat. The class given is functional. In a few lines: as §1
The subject of experiment [4] is Felis catus. Description: Percent arterial blood pressure at sympathetic nerve discharge in anesthetized cat. Type of experiment: functional. In a few lines: as §1
In experiment [5] the test system is Felis catus. Description: Inhibition of sympathetic nerve discharge (SND) in anesthetized cat. The class given is functional. In a few lines: as §1
For experiment [6], the system named is Mus musculus. Description: Swimming activity of the treated mice/control mice at 39 umol/kg, sc (p < 0.01). The class given is functional.
Experiment [7] relates to Mus musculus. Description: Swimming activity of the treated mice/control mice at 6.6 umol/kg, sc. The class given is functional.
Experiment [8] has as its system Rattus norvegicus. Description: DOPA accumulation in limbic system of reserpinized rats following peroral administration at highest dose tested (50 umol/kg); Partially active. Type of experiment: functional, organism-based.
Experiment [9] relates to Rattus norvegicus. Briefly: 5-HTP accumulation in corpus striatum of reserpinized rats following peroral administration. Type of experiment: functional. Conditions: po.
For experiment [10], the system named is Rattus norvegicus. Description: 5-HTP accumulation in corpus striatum of reserpinized rats following subcutaneous administration. The class given is functional. The note with it: sc.
Experiment [11] is filed under the species Rattus norvegicus. Description: Inhibition of 5-HT1A cell firing in rats. The class given is functional. In a few lines: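 Male Sprague-Dawley rats (280-330 g) under chloral hydrate anesthesia (400 mg/kg ip), drug given iv via femoral vein in distilled water. Dorsal raphe serotonergic neurons recorded extracellularly and confirmed histologically by dye deposit. Firing rate followed by integrated ratemeter.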

For experiment [12], the system named is Rattus norvegicus. Description: 5-HTP accumulation in hemispheres of reserpinized rats following peroral administration. Type of experiment: functional. The note with it: po.
The subject of experiment [13] is Rattus norvegicus. Description: 5-HTP accumulation in hemispheres of reserpinized rats following subcutaneous administration. The class given is functional. The note with it: sc.
Experiment [14] concerns Rattus norvegicus. Briefly: 5-HTP accumulation in limbic system of reserpinized rats following peroral administration. The class given is functional. The note with it: po.
Experiment [15] deals with Rattus norvegicus. Briefly: 5-HTP accumulation in limbic system of reserpinized rats following subcutaneous administration. The note with it: sc. The class given is functional.
Experiment [16] has as its system Rattus norvegicus. Description: DOPA accumulation in corpus striatum of reserpinized rats following peroral administration at highest dose tested (50 umol/kg); Inactive. The class given is functional, organism-based.
The subject of experiment [17] is Rattus norvegicus. Description: DOPA accumulation in corpus striatum of reserpinized rats following subcutaneous administration at highest dose tested (50 umol/kg); Inactive. Type of experiment: functional, organism-based.
Experiment [18] relates to Rattus norvegicus. Description: DOPA accumulation in hemispheres of reserpinized rats following peroral administration at highest dose tested (50 umol/kg); Inactive. Type of experiment: functional, organism-based.
The subject of experiment [19] is Rattus norvegicus. Description: DOPA accumulation in hemispheres of reserpinized rats following subcutaneous administration at highest dose tested (50 umol/kg); Inactive. Type of experiment: functional, organism-based.
The subject of experiment [20] is Rattus norvegicus. Briefly: DOPA accumulation in limbic system of reserpinized rats following subcutaneous administration at highest dose tested (50 umol/kg); Inactive. Type of experiment: functional, organism-based.
Experiment [21] deals with Rattus norvegicus. Briefly: In vivo motor activity at 5 umol/kg (sc) in male rats expressed as accumulated counts/30 min (p < 0.001). Type of experiment: functional.
Experiment [22] deals with Rattus norvegicus. Briefly: In vivo motor activity at 50 umol/kg (po) in male rats expressed as accumulated counts/30 min (p < 0.001). The class given is functional.
The species entered for experiment [23] is Rattus norvegicus. Briefly: Compound was tested for gross behavioral response in rats; full-blown 5-HT syndrome. Type of experiment: functional, organism-based.
Experiment [24] has as its system Mus musculus. Briefly: Effect on hypothermia in mice following peroral administration. The note with it: po.
Experiment [25] deals with Mus musculus. Briefly: Effect on hypothermia in mice following subcutaneous administration. The note with it: sc.
The test system of experiment [26] is Mus musculus. Description: Swimming activity of the treated mice/control mice at 1.2 umol/kg, sc. Type of experiment: functional.
Experiment [27] concerns Mus musculus. Description: Swimming activity of the treated mice/control mice at 12 umol/kg, sc (p < 0.001). Type of experiment: functional.
The test system of experiment [28] is Mus musculus. Briefly: Swimming activity of the treated mice/control mice at 3.9 umol/kg, sc (p < 0.001). Type of experiment: functional.
Experiment [29] concerns Mus musculus. Description: Swimming activity of the treated mice/control mice at 39 umol/kg, sc (p < 0.001). Type of experiment: functional.
The subject of experiment [30] is Rattus norvegicus. Briefly: In vivo motor activity at 50 umol/kg (sc) in male rats expressed as accumulated counts/30 min (p < 0.01). The class given is functional.

For orientation: Ki means the dissociation constant of the complex between target and ligand, obtained from inhibition or displacement. Usually ED50 stands for the dose that gives a 50% effect, or the effect in half of the subjects. `O=C(NCCN1CCN(c2cccc3c2OCC(CO)O3)CC1)c1ccc(F)cc1` (single isomer, unassigned; (+)) yielded an inhibitory constant (Ki) in [1] of 2.9 nM. Besides, the Max decrease in the experiment with Felis catus [2] came to 55; with Felis catus [3], 2. For the same compound, the BP in the experiment on Felis catus [4] is 79%. Besides, the ED50 with Felis catus [5] was 0.14 µmol/kg; in the experiment with Rattus norvegicus [8], “Weak activity”; in the experiment on Rattus norvegicus [9], 0.27 µmol/kg; with Rattus norvegicus [10], 0.55 µmol/kg; in the experiment listed under Rattus norvegicus [11], 0.16 µmol/kg; with Rattus norvegicus [12], 0.36 µmol/kg. Moreover, the ED50 worked out at 0.63 µmol/kg in the experiment with Rattus norvegicus [13]; 0.36 µmol/kg with Rattus norvegicus [14]; 0.63 µmol/kg in the experiment with Rattus norvegicus [15]; 1.6 µmol/kg with Mus musculus [24]; 0.16 µmol/kg in the experiment with Mus musculus [25]. Also, the Swimming activity worked out at 3.3 with Mus musculus [6] and 0.6 in the experiment on Mus musculus [7]. In addition, the ED50 result with Rattus norvegicus [16], in the experiment on Rattus norvegicus [17], in the experiment on Rattus norvegicus [18], with Rattus norvegicus [19] and with Rattus norvegicus [20] was “inactive” in each case. For the same compound, the “Accumulated counts/30 min” value with Rattus norvegicus [21] is 84; in the experiment with Rattus norvegicus [22], 135. Besides, in the experiment filed under Rattus norvegicus [23], the Response entry was “Active”.

In experiment [1], `CCCN1CCC2c3c(cccc3C(N)=O)CC[C@@H]21` (single isomer, unassigned; (+)-3a) displayed an inhibitory constant (Ki) of 17 nM. Further, the Swimming activity with Mus musculus [26] stood at 1; with Mus musculus [27] it was 4.7; with Mus musculus [28] it was 4; in the experiment on Mus musculus [29], 8.3. In addition, the 50% effective dose (ED50) with Rattus norvegicus [10] was 1.6 µmol/kg; in the experiment listed under Rattus norvegicus [11] it was above 1.2 µmol/kg; in the experiment on Rattus norvegicus [13] it was 5.2 µmol/kg; in the experiment on Rattus norvegicus [15] it was 1.8 µmol/kg; in the experiment with Mus musculus [24], 28 µmol/kg; with Mus musculus [25] it was 8.9 µmol/kg. For the same compound, in the experiment on Rattus norvegicus [30], the “Accumulated counts/30 min” value amounted to 17.
